In assay [1] the target is T1, Muscarinic acetylcholine receptor M5 (Homo sapiens) (UniProt P08912).
T1 sequence (whole entry): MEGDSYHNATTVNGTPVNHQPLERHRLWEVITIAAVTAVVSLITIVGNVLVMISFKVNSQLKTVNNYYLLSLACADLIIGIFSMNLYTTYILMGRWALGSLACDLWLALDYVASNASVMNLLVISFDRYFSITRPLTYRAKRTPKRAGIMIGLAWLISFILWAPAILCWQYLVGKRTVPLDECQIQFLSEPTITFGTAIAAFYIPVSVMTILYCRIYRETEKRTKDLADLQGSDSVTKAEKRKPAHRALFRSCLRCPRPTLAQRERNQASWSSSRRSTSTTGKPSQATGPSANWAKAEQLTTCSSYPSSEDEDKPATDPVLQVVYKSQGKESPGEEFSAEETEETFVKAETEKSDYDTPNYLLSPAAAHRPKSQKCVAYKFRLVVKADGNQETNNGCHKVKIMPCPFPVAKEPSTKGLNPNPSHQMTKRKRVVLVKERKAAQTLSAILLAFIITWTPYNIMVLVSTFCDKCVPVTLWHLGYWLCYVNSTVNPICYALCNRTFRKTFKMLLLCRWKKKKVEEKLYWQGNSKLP
The assay is described as follows: Cooperativity with NMS at Muscarinic acetylcholine receptor M5. The procedure, abridged:
(§1)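 Equilibrium ³H-NMS binding in CHO membranes expressing human m1–m5 receptors was measured with and without ACh, alone and with three agent concentrations. Data were converted to affinity ratios, meaning apparent primary-ligand affinity with agent divided by affinity without it.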

Assay [2] concerns the target T1, Muscarinic acetylcholine receptor M5 (Homo sapiens). The assay is described as follows: Binding affinity at the unliganded Muscarinic acetylcholine receptor M5 was estimated as log affinity (log1/M). The procedure, abridged: (§2)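 Equilibrium runs were ≥2 h with 2 × 10⁻⁴ M GTP and 0.1–0.7 nM ³H-NMS. Nonspecific binding was defined with 10⁻⁶ M QNB, and bound ligand was filtered and counted. Log affinities came from semiquantitative plus off-rate, quantitative equilibrium, or nonequilibrium assays, fitted by nonlinear least squares to the allosteric ternary complex model.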

Assay [3] has as its target T2, Muscarinic acetylcholine receptor M1 (Homo sapiens) (UniProt P11229).
T2 sequence (whole entry): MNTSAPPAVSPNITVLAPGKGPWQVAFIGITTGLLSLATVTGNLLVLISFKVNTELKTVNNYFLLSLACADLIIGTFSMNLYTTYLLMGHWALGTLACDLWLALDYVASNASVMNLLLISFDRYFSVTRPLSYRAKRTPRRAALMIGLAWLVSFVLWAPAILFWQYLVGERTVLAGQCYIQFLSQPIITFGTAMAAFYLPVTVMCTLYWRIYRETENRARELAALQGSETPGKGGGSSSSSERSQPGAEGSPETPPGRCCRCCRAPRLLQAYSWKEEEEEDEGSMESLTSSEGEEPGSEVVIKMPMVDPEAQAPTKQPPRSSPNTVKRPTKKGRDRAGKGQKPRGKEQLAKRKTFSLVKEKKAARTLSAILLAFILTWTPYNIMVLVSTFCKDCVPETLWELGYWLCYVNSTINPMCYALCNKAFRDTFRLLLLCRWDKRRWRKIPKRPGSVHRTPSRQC
Briefly: Binding affinity at the unliganded human muscarinic acetylcholine receptor M1 was estimated as log affinity (log1/M). The method in brief:
as §2

For assay [4], the target named is T1, Muscarinic acetylcholine receptor M5 (Homo sapiens). Briefly: Binding affinity at the NMS liganded human muscarinic acetylcholine receptor M5 was estimated as log affinity (log1/M). The method in brief: as §2
The target in assay [5] is Muscarinic acetylcholine receptor M3 (Homo sapiens) (UniProt P20309). Briefly: Binding affinity at the unliganded human muscarinic acetylcholine receptor M3 was estimated as log affinity (log1/M). The procedure, abridged: as §2
Sequence of Muscarinic acetylcholine receptor M3 (Homo sapiens) (P20309 whole entry, looked up): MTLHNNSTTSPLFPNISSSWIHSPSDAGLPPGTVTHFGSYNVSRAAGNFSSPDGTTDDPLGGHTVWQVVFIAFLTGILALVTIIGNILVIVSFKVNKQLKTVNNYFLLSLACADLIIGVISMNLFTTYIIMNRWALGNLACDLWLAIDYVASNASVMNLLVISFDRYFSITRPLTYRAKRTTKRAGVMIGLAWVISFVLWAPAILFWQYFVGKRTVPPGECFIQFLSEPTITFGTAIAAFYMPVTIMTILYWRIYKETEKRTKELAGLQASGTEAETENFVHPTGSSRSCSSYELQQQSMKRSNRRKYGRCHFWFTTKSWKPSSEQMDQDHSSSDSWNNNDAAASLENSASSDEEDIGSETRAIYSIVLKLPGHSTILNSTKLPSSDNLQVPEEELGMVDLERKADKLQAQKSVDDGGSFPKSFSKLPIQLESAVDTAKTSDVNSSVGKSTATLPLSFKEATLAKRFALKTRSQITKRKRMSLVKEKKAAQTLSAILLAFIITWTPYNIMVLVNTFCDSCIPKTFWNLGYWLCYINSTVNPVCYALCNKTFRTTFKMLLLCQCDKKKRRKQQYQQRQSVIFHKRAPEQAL
Assay [6] has as its target T3, Muscarinic acetylcholine receptor M4 (Homo sapiens) (UniProt P08173).
T3 sequence (whole entry): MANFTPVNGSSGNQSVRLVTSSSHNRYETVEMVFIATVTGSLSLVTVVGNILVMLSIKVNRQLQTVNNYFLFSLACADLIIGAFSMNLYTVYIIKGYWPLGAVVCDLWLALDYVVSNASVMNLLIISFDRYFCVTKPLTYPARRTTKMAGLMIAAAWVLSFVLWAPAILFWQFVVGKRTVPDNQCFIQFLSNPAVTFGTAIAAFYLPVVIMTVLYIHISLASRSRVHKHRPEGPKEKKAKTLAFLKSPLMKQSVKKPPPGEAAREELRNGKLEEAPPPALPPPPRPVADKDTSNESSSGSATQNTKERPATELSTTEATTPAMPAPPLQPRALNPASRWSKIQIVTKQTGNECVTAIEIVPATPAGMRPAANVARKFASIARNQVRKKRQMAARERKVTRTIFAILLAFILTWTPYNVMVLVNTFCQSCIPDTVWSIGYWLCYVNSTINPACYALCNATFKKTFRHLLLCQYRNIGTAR
The assay is described as follows: Binding affinity at the NMS liganded human muscarinic acetylcholine receptor M4 was estimated as log affinity (log1/M). The method in brief:
as §2

For assay [7], the target named is Muscarinic acetylcholine receptor M3 (Homo sapiens) (UniProt P20309). The assay is described as follows: Binding affinity at the NMS liganded human muscarinic acetylcholine receptor M3 was estimated as log affinity (log1/M). The procedure, abridged: as §2
The target of assay [8] is T3, Muscarinic acetylcholine receptor M4 (Homo sapiens). Briefly: Binding affinity at the unliganded human muscarinic acetylcholine receptor M4 was estimated as log affinity (log1/M). The method in brief: as §2
Assay [9] has as its target T2, Muscarinic acetylcholine receptor M1 (Homo sapiens). The assay is described as follows: Cooperativity with acetylcholine at human muscarinic acetylcholine receptor M1. The method in brief: as §1
In assay [10] the target is T1, Muscarinic acetylcholine receptor M5 (Homo sapiens). Briefly: Cooperativity with acetylcholine at Muscarinic acetylcholine receptor M5. The procedure, abridged:
as §1

For assay [11], the target named is T4, Muscarinic acetylcholine receptor M2 (Homo sapiens) (UniProt P08172).
T4 sequence (whole entry): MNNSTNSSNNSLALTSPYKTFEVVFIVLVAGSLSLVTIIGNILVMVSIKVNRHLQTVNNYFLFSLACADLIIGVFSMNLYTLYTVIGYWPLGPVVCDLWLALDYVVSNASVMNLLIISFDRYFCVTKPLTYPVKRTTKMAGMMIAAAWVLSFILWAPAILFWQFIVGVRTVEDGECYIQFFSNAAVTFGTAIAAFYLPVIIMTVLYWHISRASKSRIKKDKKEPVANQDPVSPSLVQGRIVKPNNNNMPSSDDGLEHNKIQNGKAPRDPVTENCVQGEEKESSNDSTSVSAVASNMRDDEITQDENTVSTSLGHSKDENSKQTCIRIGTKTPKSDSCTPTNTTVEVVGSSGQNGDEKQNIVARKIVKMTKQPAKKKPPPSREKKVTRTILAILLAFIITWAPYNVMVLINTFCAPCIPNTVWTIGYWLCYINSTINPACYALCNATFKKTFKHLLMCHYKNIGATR
Briefly: Cooperativity with NMS at human muscarinic acetylcholine receptor M2. The procedure, abridged: as §1

For assay [12], the target named is T4, Muscarinic acetylcholine receptor M2 (Homo sapiens). The assay is described as follows: Binding affinity at the NMS liganded human muscarinic acetylcholine receptor M2 was estimated as log affinity (log1/M). The procedure, abridged: as §2
The target is the same in assay [13]. The assay is described as follows: Binding affinity at the unliganded human muscarinic acetylcholine receptor M2 was estimated as log affinity (log1/M). The method in brief:
as §2

Assay [14] deals with T3, Muscarinic acetylcholine receptor M4 (Homo sapiens). Briefly: Cooperativity with NMS at human muscarinic acetylcholine receptor M4. The method in brief: as §1
Assay [15] deals with T4, Muscarinic acetylcholine receptor M2 (Homo sapiens). The assay is described as follows: Cooperativity with acetylcholine at human muscarinic acetylcholine receptor M2. The method in brief: as §1
The target in assay [16] is T3, Muscarinic acetylcholine receptor M4 (Homo sapiens). Briefly: Cooperativity with acetylcholine at human muscarinic acetylcholine receptor M4. The procedure, abridged:
as §1

Assay [17] has as its target T2, Muscarinic acetylcholine receptor M1 (Homo sapiens). The assay is described as follows: Binding affinity at the NMS liganded human muscarinic acetylcholine receptor M1 was estimated as log affinity (log1/M). The procedure, abridged: as §2
The target is the same in assay [18]. The assay is described as follows: Cooperativity with NMS at human muscarinic acetylcholine receptor M1. The method in brief:
as §1

Assay [19] concerns the target Muscarinic acetylcholine receptor M3 (Homo sapiens) (UniProt P20309). The assay is described as follows: Cooperativity with NMS at human muscarinic acetylcholine receptor M3. The procedure, abridged: as §1
The target is the same in assay [20]. Briefly: Cooperativity with acetylcholine at human muscarinic acetylcholine receptor M3. The method in brief:
as §1

With `COc1cc2c(cc1OC)[C@@]13CC[N+]4(Cc5ccccc5)CC5=CCO[C@H]6CC(=O)N2[C@H]1[C@H]6[C@H]5C[C@@H]34` (stereo not given in full), the Cooperativity was 1.19 in [1]; 0.8 in assay [9]; 0.8 in [10]; more than 2 in [11]; 1.19 in [14]; 0.8 in assay [15]. In addition, the Cooperativity came out at 0.8 in assay [16], 0.8 in assay [18], 0.8 in assay [19] and 2 in [20]. Also, the Affinity in [2] is 3.7; in assay [3], less than 4.6; in assay [4] it was 3.7; in assay [5], more than 4; in [6] it was 4.5; in assay [7], 3.8. Also, the Affinity in assay [8] is 4.5; in [12], 4.8; in assay [13] it was 4.6; in assay [17] it was 4.4.
